# Screening results (PubChem BioAssay)
# Only some compounds are listed: those with a hit (about 1.9% of all), similar ones and a draw of the others.
# NPY-Y1 antag – blocks the human neuropeptide Y Y1 receptor; 200,000 tested, 1% active; inhibition, % at 3.6 µM; HEK293-CNG Y1 cells, membrane potential fluorescence; NPY at EC95, then isoproterenol; P25929;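 active = inhibition above the campaign mean inhibition of all tested compounds plus 3 SD, cut at about 20% in these data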;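 also: 0% = DMSO wells given NPY plus isoproterenol and 100% = isoproterenol alone without NPY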
# Target sequence (P25929 whole entry, looked up): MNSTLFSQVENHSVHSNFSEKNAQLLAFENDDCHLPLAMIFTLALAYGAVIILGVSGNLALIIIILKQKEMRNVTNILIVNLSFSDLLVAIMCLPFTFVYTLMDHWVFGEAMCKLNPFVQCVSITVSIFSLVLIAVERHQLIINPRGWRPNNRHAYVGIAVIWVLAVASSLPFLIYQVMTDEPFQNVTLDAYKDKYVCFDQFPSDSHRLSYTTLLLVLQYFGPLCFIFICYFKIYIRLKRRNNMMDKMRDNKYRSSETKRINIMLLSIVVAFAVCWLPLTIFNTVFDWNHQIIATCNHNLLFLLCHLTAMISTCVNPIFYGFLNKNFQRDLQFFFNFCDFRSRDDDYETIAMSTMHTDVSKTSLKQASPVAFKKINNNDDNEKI
#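 Material: Y1- and CNG-channel-expressing HEK293 cells / Probe or stimulus: NPY 25 nM then isoproterenol 1 µM plus Ro 20-1724 25 µM / Doses: 3.6 µM single dose, DMSO 0.4% / Schedule: compound incubation 1 h at room temperature, readout 45 min post-stimulation / Signal: membrane potential fluorescence / Benchmarks: isoproterenol-only wells as full block versus NPY-plus-isoproterenol wells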
# NPY1 pot ag – potentiates or activates human NPY-Y1 receptor. P25929. NPY-Y1 expressing cells, potentiator/agonist activation. activation, % at 3.6 µM. 220,000 tested, 0.37% active; in the data active = activation above about 33%, passing the limit was not always enough;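 also: cells stimulated with NPY at EC10 then isoproterenol at EC100; 0% = low agonist plus stimulus and 100% = saturating agonist plus stimulus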
# NPY-Y2 antag – NPY-Y2 (human) receptor antagonism | P49146 | NPY-Y2 expressing cells, antagonist mode | inhibition, % at 2.7 µM | 140,000 tested, 0.99% active; in the data active = inhibition above about 17%;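 also: 0% = vehicle with agonist challenge and 100% = reference antagonist with challenge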
# NPY2 pot ag – potentiates or activates human NPY-Y2 receptor; P49146; 220,000 tested, 0.45% active; activation, % at 3.6 µM; cells expressing NPY-Y2, potentiator/agonist read-out; AID 1359; in the data active = activation above about 27%;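 also: cells stimulated with NPY near EC25 plus isoproterenol at EC100; 0% = vehicle plus submaximal agonist and 100% = vehicle plus saturating agonist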
# An asterisk follows results filed as active; / = no result given.
SMILES,NPY-Y1 antag,NPY1 pot ag,NPY-Y2 antag,NPY2 pot ag
COc1cc(OC)nc(NC(=O)COC(=O)c2cccc(Cl)c2)n1,2,-25,/,-9
Cc1ccc(C)c(N2CCN(c3nc4ccccc4c(=O)n3Cc3ccccc3)CC2)c1,30*,-31,28*,-6
CCN(CC)C(=O)c1cc2c(=O)n3ccccc3nc2s1,-1,7,3,-13
O=C(NC(c1ccc(Cl)cc1)c1c(O)ccc2ccccc12)c1ccccc1 (stereo not given),-13,41,-6,43*
CCOC(=O)/C=C1\SCC(=O)N1CC(=O)NC(C)c1ccc(F)cc1 (stereo not given),5,-1,4,-7
O=C1CCCC/C1=C/Nc1cccc(C(F)(F)F)c1,7,-1,/,0
CCOC(=O)c1c(NC(=O)CN2CCCCC2)sc2c1CCN(C(=O)OCC)C2,56*,-29,36*,-10
N=c1c2c(-c3ccccc3)c(-c3ccccc3)n(Cc3ccco3)c2ncn1CCO,38*,-79,63*,-23
Cc1cc(C(=O)CCl)c(C)n1CCc1ccc(Cl)cc1,-4,63*,/,91*
CC(=O)c1c(C)nc2ccc(Br)cc2c1-c1ccccc1,22*,-13,/,-11
c1ccc(-c2csc3ncnc(NCCCN4CCOCC4)c23)cc1,9,-9,1,-1
O=C(NCC1(c2ccccc2)CCOCC1)c1cccs1,1,-3,/,-14
Cc1cc(Cl)nc(-n2nc(C)cc2C)n1,/,16,/,-16
COC(=O)CCn1nc(-c2ccc(C)cc2)c2ccccc2c1=O,5,0,/,4
Nc1nc(-c2ccccc2)c(N=Nc2cccnc2)s1,-19,65*,/,57*
CC(NC(=O)CN1C(=O)NC(Cc2ccccc2)(Cc2ccccc2)C1=O)C12CC3CC(CC(C3)C1)C2 (stereo not given),130*,-127,161*,-90
Cc1ccc(-c2[nH]nc3c2C(c2ccoc2)C(C#N)=C(N)O3)cc1C (stereo not given),110*,-16,87*,-8
Clc1ccc(COn2c(-c3ccc(Cl)cc3)nc3ccccc32)cc1,84*,-202,61*,-149
COC(=O)c1ccc(NC(=O)COc2ccc(S(=O)(=O)NC(C)(C)C)cc2)cc1,1,6,/,5
O=C(O)CCCCCCCCCCCc1ccccc1,0,5,/,10
O=c1[nH]c(/C=C/c2cccnc2)c([N+](=O)[O-])c(=O)[nH]1,-8,16,/,26
CCOC(=O)c1c(NC(=O)C2C3C=CC(C3)C2C(=O)O)sc2c1CCC(CC)C2 (stereo not given),0,18,4,2
COc1ccc(C(c2c[nH]c3ccccc23)c2c[nH]c3ccccc23)cc1O,-8,32*,-4,39*
Cc1ccc(CN(C)C(=O)c2cc(COc3ccc(F)cc3Cl)on2)o1,20*,-13,/,-18
N#Cc1c(NCCN)nc(-c2ccccc2)c2c1CCCC2,29*,-37,24*,-33
SMILES,NPY-Y1 antag,NPY1 pot ag,NPY-Y2 antag,NPY2 pot ag
COc1ccc(-c2cc(C(F)(F)F)nc(N3CCCCCC3)n2)cc1,0,7,0,-1
CN(C)CCNC(=S)NC1CCCCC1,7,1,/,-20
COc1cc2c(cc1NC(C)=O)CCCC2,-5,11,0,-2
C=CCNC(=S)NNC(=O)Cn1c(-c2ccccc2)cc(=O)n2ncnc12,/,-5,/,-26
COc1ccccc1OCC(O)Cn1c(=N)n(Cc2ccccc2)c2ccccc21 (stereo not given),27*,-55,39*,-26
Cc1cc(O)c(C(C)C)cc1C1(c2cc(C(C)C)c(O)cc2C)OC(=O)c2ccccc21,/,76*,/,70*
Cc1ccc(C(C)C)c(OCC(O)CN2CCOCC2)c1 (stereo not given),-13,89*,1,76*
COCCCNC(NC(=O)c1ccc(Br)cc1)C(Cl)(Cl)Cl (stereo not given),-9,59*,1,66*
O=c1[nH]ncc(N2CCN(Cc3ccccc3)CC2)c1Cl,6,16,/,9
O=C(CCc1ccccc1)Nc1c(F)c(F)c(F)c(F)c1F,33*,-78,16,-36
O=C(CSCc1ccc(Cl)cc1)N/N=C/c1ccccc1,2,2,8,-17
CCOC(=O)C1CC(C)=C(C)CC1C(=O)O (stereo not given),/,5,/,-9
O=C(CCc1ccc(S(=O)(=O)NCc2ccccc2)cc1)NCC1CCCO1 (stereo not given),1,10,3,8
COC(=O)c1ccc(=O)c2nc3/c(=C/O)c(O)cc(=O)c3[nH]c12,/,14,/,-3
C[C@]12CCC(=O)C=C1[C@H](O)C[C@@H]1[C@@H]2[C@@H](O)C[C@@]2(C)[C@H]1CC[C@]2(O)C(=O)CO,-13,117*,0,101*
CCN(CC)S(=O)(=O)c1cccc(-c2nnc(SCCOc3ccccc3C)o2)c1,20*,-38,26*,-13
CSC1=NCCN1S(=O)(=O)c1ccc(F)cc1,0,6,/,0
COc1ccc(/C=C/C(=O)OCC(=O)NCCC2=CCCCC2)cc1S(=O)(=O)N1CCOCC1,-5,-9,/,-13
O=C(Nc1cccc(Cl)c1)OCc1cn(-c2ccccc2)nn1,21*,-11,/,-17
Cc1cc(Cl)ccc1NC(=O)CSc1nnc(Cc2cccs2)n1Cc1ccco1,23*,-17,21*,-16
COc1ccnc(Oc2ccccc2)c1C(=O)N/C=N/OCc1ccccc1F,3,0,/,-18
Cc1ccc(C(C)C)c(OCCN(C)C)c1,-2,-3,6,-22
O=C(Cc1cccs1)N(Cc1ccco1)C1(C(=O)NC2CCCC2)CCCCC1,61*,-3,26*,-5
CSc1ccc(S(=O)(=O)N(C)Cc2ccccc2)cc1,6,-5,/,3
O=C(Nc1ccc(CN2CCCCC2)cc1)c1cccc(Br)c1,2,43*,5,56*
SMILES,NPY-Y1 antag,NPY1 pot ag,NPY-Y2 antag,NPY2 pot ag
CCc1ccc(C(C(=O)NC(C)(C)CC)N(Cc2ccco2)C(=O)Cn2nnc3ccccc32)cc1 (stereo not given),54*,-117,51*,-150
Cc1ccc(-c2nc(C#N)c(NCc3cccc4c3OCO4)o2)cc1,28*,-20,22*,-31
CCOC(=O)c1c(NC(=O)CSc2ncccn2)sc2c1CCN(Cc1ccccc1)C2,33*,-79,17*,-32
CC1CCN(c2nc(-c3cccnc3)nc3scc(-c4ccccc4)c23)CC1,1,10,0,11
COc1cc(-c2cc(C(=O)NN3CCN(C)CC3)c3ccccc3n2)cc(OC)c1OC,11,-22,0,-7
COc1ccc(-c2cc(C(F)(F)F)n3ncc(C(=O)O)c3n2)cc1OC,-3,-7,4,21
